Experimental data published in ChEMBL document CHEMBL1147419, “Inhibition of estrone sulfatase (ES) by alkyl and cycloalkyl ester derivatives of 4-[(aminosulfonyl)oxy] benzoic acid” (Bioorg Med Chem Lett, 2004).

Legend:
[1] = Partition coefficient (logP); assay type: physicochemical; conditions: octanol/water
[2] = target: T1, Steryl-sulfatase (Homo sapiens) (UniProt P08842); test: Inhibitory activity against estrone sulfatase at 20 uM (initial screening)
T1 sequence (whole entry): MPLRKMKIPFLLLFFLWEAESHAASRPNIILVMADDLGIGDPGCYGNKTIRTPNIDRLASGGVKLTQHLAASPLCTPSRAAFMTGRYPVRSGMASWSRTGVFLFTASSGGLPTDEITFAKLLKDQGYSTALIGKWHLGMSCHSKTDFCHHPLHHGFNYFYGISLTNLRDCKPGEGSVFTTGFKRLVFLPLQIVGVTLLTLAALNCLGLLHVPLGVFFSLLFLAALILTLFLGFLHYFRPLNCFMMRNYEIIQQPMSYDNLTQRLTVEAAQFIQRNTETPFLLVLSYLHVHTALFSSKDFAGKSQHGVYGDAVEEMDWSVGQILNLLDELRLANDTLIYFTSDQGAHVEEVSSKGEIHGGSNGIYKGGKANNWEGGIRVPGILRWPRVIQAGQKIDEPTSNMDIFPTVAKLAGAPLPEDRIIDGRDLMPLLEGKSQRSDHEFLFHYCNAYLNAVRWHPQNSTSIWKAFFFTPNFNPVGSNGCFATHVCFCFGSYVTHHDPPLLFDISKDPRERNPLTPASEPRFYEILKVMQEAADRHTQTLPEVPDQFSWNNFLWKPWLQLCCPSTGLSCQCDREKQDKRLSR
How it was run: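 Placental microsomes, diluted to 115 µg/mL in 0.05 M Tris-HCl pH 7.2 and pre-warmed 5 min at 37 °C, incubated 20 min at 37 °C with ³H-estrone sulfate (20 µM/tube, 300,000 dpm). Inhibitors were added in ethanol, then dried under nitrogen. Toluene quench, then toluene-phase radioactivity counted by scintillation. Triplicates, uninhibited controls, boiled-microsome blanks.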

Steryl-sulfatase = target: T2, Steryl-sulfatase (Homo sapiens, UniProt P08842); test: Inhibition of estrone sulfatase
T2 sequence (P08842 whole entry): T1 sequence (whole entry)

[3] = pKa value was determined; assay type: physicochemical
How it was run: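 The starting phenols' pKa was measured spectroscopically from the change in phenolic UV absorption under acidic (pH 2), pH 9 and basic (pH 11) conditions.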

[4] = target: T1, Steryl-sulfatase (Homo sapiens); conditions: 0.25 uM

Structure (SMILES) | logP [1] | inhibition [2] [%] | IC50 (Steryl-sulfatase) [nM] | pKa [3] | inhibition [4] [%]
CCCCCCOC(=O)c1ccc(OS(N)(=O)=O)cc1 | 3.49 |  |  |  | 
CCCCCCCOC(=O)c1ccc(OS(N)(=O)=O)cc1 | 3.89 |  |  |  | 
CCCCOC(=O)c1ccc(OS(N)(=O)=O)cc1 | 2.7 |  |  |  | 
CCCCCOC(=O)c1ccc(OS(N)(=O)=O)cc1 | 3.1 |  |  |  | 
NS(=O)(=O)Oc1ccc(C(=O)OC2CCCCCC2)cc1 | 3.47 | 87 | 500 | 8.88 | 
NS(=O)(=O)Oc1ccc(C(=O)OC2CCCCC2)cc1 | 3.08 | 84 | 1700 | 8.81 | 
CCOC(=O)c1ccc(OS(N)(=O)=O)cc1 | 1.84 |  |  |  | 
C[C@]12CC[C@@H]3c4ccc(OS(N)(=O)=O)cc4CCC3[C@@H]1CCC2=O (single isomer, unassigned) [EMATE] | 3.8 |  |  | 8.37 | 
NS(=O)(=O)Oc1ccc(C(=O)OC2CCCC2)cc1 | 2.68 | 62 | 9300 | 8.73 | 
Cc1cc(=O)oc2cc(OS(N)(=O)=O)ccc12 | 1.6 |  | 13800 | 8 | 
CCCCCCCCCCOC(=O)c1ccc(OS(N)(=O)=O)cc1 | 5.08 |  |  | 8.09 | 
CCCCCCCCCOC(=O)c1ccc(OS(N)(=O)=O)cc1 | 4.68 |  |  | 8.39 | 
CCCOC(=O)c1ccc(OS(N)(=O)=O)cc1 | 2.3 |  |  |  | 
COC(=O)c1ccc(OS(N)(=O)=O)cc1 | 1.49 |  |  |  | 
NS(=O)(=O)Oc1ccc2c3c(c(=O)oc2c1)CCCCC3 [IROSUSTAT] | 2.65 |  |  | 8.27 | 56
CCCCCCCCOC(=O)c1ccc(OS(N)(=O)=O)cc1 | 4.29 |  |  | 8.09 | 
NS(=O)(=O)Oc1ccc(C(=O)OC2CCCCCCC2)cc1 | 3.87 | 82 | 170 | 8.09 | 
